The array DNA melting data of Ke et al. (doi:10.1101/2024.01.08.574731)

Assays:
[1] = folding enthalpy; higher = less favourable; fluorescence melt of hairpins on a sequencing array, two-state fit; conditions: sodium 0.088 M
Summary of the method: (§1)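 Folding enthalpy and melting temperature were estimated with bootstrapped two-state fits and combined across four replicates by inverse-variance weighting, with fitted temperatures raised by 9.35 °C to match UV melts. The data were Cy3 fluorescence of library hairpins, with annealed Cy3 and quencher oligos, on a sequenced MiSeq flow cell in 50 mM Na-HEPES pH 8.0, 25 mM NaCl, imaged in 2.5 °C steps up to 60 °C and normalised to pre-quench Cy3 and control constructs.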

[2] = melting temperature; fluorescence melt of hairpins on a sequencing array, two-state fit, raised by 9.35 °C to match UV melts; conditions: sodium 0.088 M
Summary of the method: as §1

Sequence | folding enthalpy [1] | Tm [2]
GCGAGGCGAAAGCATAGC ((.(.((....)).).)) | -88.5 kJ/mol | 55.6 °C
GACGACGAAAGTCGCGTC ((((((....)))..))) | -44.3 kJ/mol | 49.9 °C
GCGGGTGGAAACGCCTGC ((.((.(....).)).)) | -117 kJ/mol | 51.7 °C
GCATCCGAAAGGAAATGC ((((((....)))..))) | -106 kJ/mol | 46.1 °C
GGCGTACGAAAGTAGGCC (((.(((....))).))) | -153 kJ/mol | 64.1 °C
GTCACAGGAAACTACGAC (((..((....))..))) | -91.3 kJ/mol | 28.4 °C
GAAGATGGAAACATCTTC (((((((....))))))) | -203 kJ/mol | 53.5 °C
CGCTGGCGGAAACGCGCG (((..(((....)))))) | -81.5 kJ/mol | 52.5 °C
GATCTCGGAGAGATC ((((((...)))))) | -139 kJ/mol | 67.4 °C
GGATCAGAAATGATCC ((((((....)))))) | -150 kJ/mol | 55.3 °C
GACGGAGGAAACCCCGTC (((((.(....).))))) | -157 kJ/mol | 51.3 °C
GGACACGAAAGTGGGTCC ((((((....)))..))) | -83.4 kJ/mol | 48.7 °C
GTCGCCGGAAACAGCGAC (((((.(....).))))) | -188 kJ/mol | 54.9 °C
GGAGCCGGAAACAGCTCC (((((.(....).))))) | -116 kJ/mol | 51.3 °C
GCTATGCGAAAGCTTCGC ((.(.((....)).).)) | -59.2 kJ/mol | 41.5 °C
GCCCGCGAAAGCGCCGGC ((((((....)))..))) | -73.1 kJ/mol | 52.3 °C
GCGTCTGACGC ((((...)))) | -101 kJ/mol | 56.7 °C
GGTACCGAAAGGTGAACC ((((((....)))..))) | -64.9 kJ/mol | 37.1 °C
GGTATCGGAAACGATGCC ((.((((....)))).)) | -159 kJ/mol | 54.6 °C
GTCGTTCGAAAGAATGAC (((.(((....))).))) | -176 kJ/mol | 54.9 °C
GATCTAGGCGTAGATC ((((((....)))))) | -136 kJ/mol | 45.4 °C
GACCCCGAAAGGGAGTC ((((((....))).))) | -96.4 kJ/mol | 56.5 °C
GCGCTCGAAAGAGCACGC ((((((....)))..))) | -69.7 kJ/mol | 60 °C

Sequence | folding enthalpy [1] | Tm [2]
GACTGCGGAAACGCAACC (..((((....))))..) | -38.5 kJ/mol | 25.1 °C
GATCGATATGTCGATC ((((((....)))))) | -175 kJ/mol | 55 °C
GGCTCTTCGAAAGAAGCC (((..(((....)))))) | -68.3 kJ/mol | 37.6 °C
GCTGCCGAAAGGCCCAGC ((((((....)))..))) | -51.1 kJ/mol | 35.8 °C
GCTTGTCGAAAGACAGC (((.(((....)))))) | -83.3 kJ/mol | 52.9 °C
GTTACCGAAAGGTATAAC ((((((....)))..))) | -49 kJ/mol | 31.1 °C
GGTAGCGGAAACGTTGCC ((.(.((....)).).)) | -106 kJ/mol | 39.3 °C
GCATCGCGAAAGCATTGC (((..((....))..))) | -54.7 kJ/mol | 37.7 °C
GGCGAACGAAAGTTAGCC (((.(((....))).))) | -144 kJ/mol | 59.8 °C
GTTATAGGAAACTATGAC ((.((((....)))).)) | -96.3 kJ/mol | 33 °C
GATCAGCGTACTGATC ((((((....)))))) | -126 kJ/mol | 51.6 °C
GTGCTAGAAATAGCAC ((((((....)))))) | -169 kJ/mol | 56.5 °C
GATTCGCGAAAGCGGATC (((.(((....))).))) | -116 kJ/mol | 60.5 °C
GTCTGGTCGAAAGACGAC (((..(((....)))))) | -71.8 kJ/mol | 41.5 °C
GATCACAGTAGTGATC ((((((....)))))) | -168 kJ/mol | 59 °C
GTGACACGAAAGTGCAC (((.(((....)))))) | -72.2 kJ/mol | 53.2 °C
GTCTACGGAAACGCAGAC ((((.((....)).)))) | -147 kJ/mol | 45.1 °C
GGGTCGCGAAAGCGCCC (((.(((....)))))) | -93.8 kJ/mol | 65.3 °C
GATGCCGAAAGGCAATC ((((((....))).))) | -57.6 kJ/mol | 53 °C
GCTATGCGAAAGCAAGC (((.(((....)))))) | -73.2 kJ/mol | 51.7 °C
GTCCCCCGAAAGGGAGAC (((.(((....))).))) | -126 kJ/mol | 56.6 °C
GAGCTACGAAAGTACTC (((.(((....)))))) | -89.2 kJ/mol | 39.1 °C
GTTGTTCGAAAGAATAAC (((.(((....))).))) | -132 kJ/mol | 45.6 °C

Sequence | folding enthalpy [1] | Tm [2]
GTGTCGGGAAACTGACGC (.(((.(....).))).) | -103 kJ/mol | 45.5 °C
GCACGCGGAAACGCACGC ((..(((....)))..)) | -75.8 kJ/mol | 47.2 °C
GATCGGGGCACCGATC ((((((....)))))) | -146 kJ/mol | 65.9 °C
GTCGTAACGAAAGTTGAC (((..(((....)))))) | -93.7 kJ/mol | 35.8 °C
GTATATCGAAAGATGTAC (((.(((....))).))) | -133 kJ/mol | 44.5 °C
GTCACGGGAAACTGTGAC (((((.(....).))))) | -168 kJ/mol | 54.6 °C
GGTAGAGGAAACTCCACC (((.(((....))).))) | -118 kJ/mol | 31.6 °C
GGTATAGGAAACCATACC (((((.(....).))))) | -96.6 kJ/mol | 36.7 °C
GGTCTGCGAAAGCAAACC (((.(((....))).))) | -113 kJ/mol | 47.1 °C
GGCCTAGGAAACTAAGCC (((.(((....))).))) | -84 kJ/mol | 38.2 °C
GGCGCAGGAAACTGTGCC (((.(((....))).))) | -199 kJ/mol | 61.2 °C
GAAAGCGGAAACGTTTTC ((((.((....)).)))) | -128 kJ/mol | 42.4 °C
GGCGACCGAAAGGTAGCC (((.(((....))).))) | -110 kJ/mol | 69 °C
GAGCGCGCGAAAGCGCTC (((..(((....)))))) | -51.9 kJ/mol | 64.6 °C
GATCACCGAAAGGTAATC (((.(((....))).))) | -87.5 kJ/mol | 39.5 °C
GATCAGAAGACTGATC ((((((....)))))) | -122 kJ/mol | 44.9 °C
GGATAAACGAAAGTTTCC (((..(((....)))))) | -71.4 kJ/mol | 27.7 °C
GATCGCTACTGCGATC ((((((....)))))) | -144 kJ/mol | 68.5 °C
GTAGAGGGAAACCTCTAC (((((((....))))))) | -227 kJ/mol | 55.8 °C
GGTTACGAAAGTAGCACC ((((((....)))..))) | -60.5 kJ/mol | 31.7 °C
GATCGACCATTCGATC ((((((....)))))) | -166 kJ/mol | 50.1 °C
GAGGTGGCGAAAGCCCTC (((..(((....)))))) | -60.4 kJ/mol | 43.7 °C
GCAGCCGGAAACGACTGC ((((.((....)).)))) | -182 kJ/mol | 56.6 °C

Sequence | folding enthalpy [1] | Tm [2]
GTAGACGGAAACGTTTGC (.(.(((....))).).) | -70 kJ/mol | 29.6 °C
GGGGAATCGAAAGATCCC (((..(((....)))))) | -94.1 kJ/mol | 49.1 °C
GATCCTGAACAGGATC ((((((....)))))) | -161 kJ/mol | 59.9 °C
GCTAACGAAAGTTTTAGC ((((((....)))..))) | -72.9 kJ/mol | 33.6 °C
GTAGACGAAAGTCGTTAC ((((((....)))..))) | -46.1 kJ/mol | 34.6 °C
GTTGATGGAAACGTCAAC (((((.(....).))))) | -180 kJ/mol | 47.1 °C
GTCAATGGAAACATCGAC (((.(((....))).))) | -139 kJ/mol | 33.3 °C
GATCGGGGCCCCGATC ((((((....)))))) | -230 kJ/mol | 68.6 °C
GTCAGCGAAAGCTAAGAC ((((((....)))..))) | -69.9 kJ/mol | 41.5 °C
GGATGCGAAAGCAGGTCC ((((((....)))..))) | -49.2 kJ/mol | 37.7 °C
GATCTAGCCTTAGATC ((((((....)))))) | -162 kJ/mol | 44.4 °C
GGAATGGGAAACCATTTC (.(((((....))))).) | -144 kJ/mol | 42.2 °C
GGTGACGAAAGTCACACC ((((((....)))..))) | -32.8 kJ/mol | 56 °C
GATGCGGGAAACTGCATC (((((.(....).))))) | -178 kJ/mol | 54.7 °C
GTTCTGCGAAAGCAAAC (((.(((....)))))) | -56.4 kJ/mol | 36.9 °C
GAGTGACGAAAGTCCCTC (((.(((....))).))) | -102 kJ/mol | 45.1 °C
GCGTAGGGAAACCTACAC (.(((((....))))).) | -60.7 kJ/mol | 40.8 °C
GTATAAGGAAACTTATAC (((((((....))))))) | -129 kJ/mol | 46 °C
GACTACGAAAGTACTGTC ((((((....)))..))) | -77.4 kJ/mol | 29.9 °C
GAGGGTGAAAACCCTC ((((((....)))))) | -136 kJ/mol | 64.2 °C
GCGATAGGAAACTATCAC (.(((((....))))).) | -77 kJ/mol | 35.9 °C
GCGAACAATCGC ((((....)))) | -76.4 kJ/mol | 39.9 °C
GACACGCGAAAGCGGTC (((.(((....)))))) | -64.2 kJ/mol | 56 °C
